Data from article PMC3310199 (Journal of Medicinal Chemistry, 2012).
Entries after “also recorded” stand apart in the source; their conditions may differ. Where a SMILES comes first, the peptide text is derived from it. The star is where a group is joined. Cbz = O=C(OCc1ccccc1)*; CHN2 = [N-]=[N+]=C*

What was measured:
IdeS [1] = biological target: T1, IdeS (Streptococcus pyogenes, UniProt Q9F1R7); settings: cited from earlier work
T1 sequence (Q9F1R7 30-339): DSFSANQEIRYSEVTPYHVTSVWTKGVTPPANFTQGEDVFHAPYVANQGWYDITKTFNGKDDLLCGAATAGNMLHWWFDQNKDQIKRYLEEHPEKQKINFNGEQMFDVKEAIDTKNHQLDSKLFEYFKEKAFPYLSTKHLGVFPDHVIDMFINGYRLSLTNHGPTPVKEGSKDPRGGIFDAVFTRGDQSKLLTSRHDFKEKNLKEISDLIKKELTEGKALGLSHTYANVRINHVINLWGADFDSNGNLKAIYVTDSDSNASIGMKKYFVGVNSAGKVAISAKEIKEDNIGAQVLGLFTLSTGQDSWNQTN

[2] = biological target: T2, streptococcal cysteine protease SpeB (Streptococcus pyogenes serotype M1, UniProt P0C0J1); experiment: SpeB activity assay; assay type: biochemical, S. pyogenes; settings: SpeB 0.28 μM, 4.8 × 10^3 molar excess of peptide/analogue
T2 sequence (P0C0J1 146-398): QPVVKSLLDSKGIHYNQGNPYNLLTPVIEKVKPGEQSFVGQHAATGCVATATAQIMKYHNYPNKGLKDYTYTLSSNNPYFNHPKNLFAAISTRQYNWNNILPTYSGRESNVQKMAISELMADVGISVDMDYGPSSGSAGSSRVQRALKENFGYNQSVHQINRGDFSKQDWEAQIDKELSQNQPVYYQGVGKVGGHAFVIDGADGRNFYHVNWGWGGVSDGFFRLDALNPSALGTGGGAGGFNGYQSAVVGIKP
Outline: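 SpeB was purified from S. pyogenes strain 5448 culture medium by ammonium sulfate precipitation and ion exchange. It was activated with 2 mM DTT for 30 min at 37 °C, and active amount was set by E-64 active-site titration. Enzyme was preincubated 15 min at RT with test compound (stock 30 mM in 50% DMSO/phosphate pH 7.4). BPFA was then added (1 mM solution, 0.1 M phosphate pH 6) and OD405 change recorded. Triplicates.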

papain [3] = biological target: T3, papain (Carica papaya, UniProt P00784); experiment: Papain activity assay; assay type: biochemical; settings: papain 0.9 μM, 4.8 × 10^3 molar excess of peptide/analogue
T3 sequence (P00784 134-345): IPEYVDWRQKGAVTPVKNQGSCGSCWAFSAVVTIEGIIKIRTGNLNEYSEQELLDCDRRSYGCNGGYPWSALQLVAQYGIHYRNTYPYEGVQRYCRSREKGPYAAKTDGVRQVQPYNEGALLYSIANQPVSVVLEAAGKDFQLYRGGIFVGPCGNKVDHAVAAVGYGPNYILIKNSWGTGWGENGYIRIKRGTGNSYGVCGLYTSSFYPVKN
Outline: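 Papain was taken up in pH 6.2 phosphate buffer with EDTA and DTT. It was preincubated 10 min at RT with test compound (stock 30 mM in 50% DMSO/phosphate pH 6.2). Substrate (stock 100 mM in DMSO) was added, then 2 h at 37 °C. Reactions were stopped with glacial acetic acid and cleavage read as Abs405. Duplicates were run on two separate occasions.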

IdeS [4] = biological target: T1, IdeS; assay type: biochemical; settings: for inhibitory activity toward IdeS (Figure 4): IdeS 0.8 μM, 4.8 × 10^3 molar excess of peptide/analogue, IgG1 substrate
Outline: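 Recombinant His-Trx-IdeS was expressed in E. coli BL21, the tag removed with TEV protease, and purified by Ni2+-resin and size exclusion. Enzyme was preincubated with test compound (stock 30 mM in 50% DMSO/phosphate pH 7.4) 15 min at RT. Human IgG1 was added, then 20 min at 37 °C, stopped with iodoacetamide. Protein A-CM5 SPR was read at 190 s post-injection against no-enzyme controls, converted to fraction active IdeS via a standard curve. Triplicates.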

papain [5] = biological target: T3, papain; experiment: Determination of inhibition constants; assay type: biochemical; settings: 5 μM papain, Nα-benzoyl-DL-arginine 4-nitroanilide 0.25-6 mM
Outline: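 Initial velocities were measured with or without inhibitor at Nα-benzoyl-DL-arginine 4-nitroanilide 6, 3, 1, 0.5 or 0.25 mM and 5 μM papain. Ki was derived by nonlinear regression fitted to a competitive inhibition model.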

## Cc1ccc(S(=O)(=O)N[C@@H](CCCCN)C(=O)CCl)cc1 [TLCK, tosyl lysyl chloromethyl ketone]
IdeS [1]
  inhibition of IdeS by known inhibitors: reported to inhibit IdeS

## CC(C)C[C@H](N)C(=O)NCC(=O)N1CCC[C@@H](N2CCC[C@H]2C(N)=O)C1 [(R)-LGpipP]
[2]
  inhibitory effect on SpeB activity (Figure 5A): inhibited SpeB activity
Papain [3]
  inhibitory effect on papain activity (Figure 5B): most active analogue

## CCN(CC(N)=O)[C@H]1CCCN(C(=O)[C@H](CC(C)C)NC(=O)[C@@H](N)CC(C)C)C1 [(S)-LLpipEtG]
[2]
  inhibitory effect on SpeB activity (Figure 5A): clearly improved degree of inhibition

## NC(=O)[C@@H]1CCCN1C(=O)CN[C@H]1CCCNC1 [(S)-pipGP]
IdeS [4]
  inhibitory activity toward IdeS (Figure 4): most potent inhibitors

## CC(C)C[C@H](N)C(=O)N1CCC[C@H](NCC(=O)N2CCC[C@H]2C(N)=O)C1 [(S)-LpipGP]
[2]
  inhibitory effect on SpeB activity (Figure 5A): no inhibitory activity
IdeS [4]
  inhibitory activity toward IdeS (Figure 4): most potent inhibitors; also recorded: most active inhibitors of IdeS
Papain [3]
  inhibitory effect on papain activity (Figure 5B): even more active toward papain

## NC(=O)[C@@H]1CCCN1C(=O)CN[C@@H]1CCCNC1 [(R)-pipGP]
[2]
  inhibitory effect on SpeB activity (Figure 5A): no inhibitory activity
IdeS [4]
  inhibitory activity toward IdeS (Figure 4): most potent inhibitors; also recorded: most active inhibitors of IdeS
Papain [3]
  inhibitory effect on papain activity (Figure 5B): even more active toward papain

## NC(=O)CN[C@H]1CCCNC1 [(S)-pipG, (+)-2-((S)-Piperidin-3-ylamino)acetamide]
Papain [5]
  effect on initial velocities of papain activity: remained unchanged
[2]
  inhibitory effect on SpeB activity (Figure 5A): do not inhibit SpeB
IdeS [4]
  inhibitory activity toward IdeS (Figure 4): most potent inhibitors; also recorded: potent inhibitors of IdeS
IdeS [4]; binding energy per atom considered
  ligand efficiency (LE) for IdeS inhibition: most favorable peptide analogue in the series
Papain [3]
  inhibitory effect on papain activity (Figure 5B): hardly affecting papain

## CC(C)C[C@H](N)C(=O)N1CCC[C@@H](NCC(N)=O)C1 [(R)-LpipG, (−)-2-[(1-L-Leucinyl-(R)-piperidin-3-yl)amino]acetamide]
Papain [5]
  effect on initial velocities of papain activity: remained unchanged
[2]
  inhibitory effect on SpeB activity (Figure 5A): do not inhibit SpeB
IdeS [4]
  inhibitory activity toward IdeS (Figure 4): most potent inhibitors; also recorded: potent inhibitors of IdeS
Papain [3]
  inhibitory effect on papain activity (Figure 5B): hardly affecting papain

## CC(C)CC(NC(=O)OCc1ccccc1)C(=O)NC(C(=O)NCC(=O)C=[N+]=[N-])C(C)C (stereo not drawn) [Z-LVG CHN2, N-benzyloxycarbonyl-leucyl-valyl-glycine diazomethylketone] (Cbz-Leu-Val-Gly-CHN2; configuration not given here)
IdeS [1]
  inhibition of IdeS by known inhibitors: reported to inhibit IdeS

## Cc1ccc(S(=O)(=O)N[C@@H](Cc2ccccc2)C(=O)CCl)cc1 [TPCK, tosyl phenylalanyl chloromethyl ketone]
IdeS [1]
  inhibition of IdeS by known inhibitors: reported to inhibit IdeS

## CC(C)C[C@H](NC(=O)C1OC1C(=O)O)C(=O)NCCCCN=C(N)N (stereo in doubt) [E64, 1-[N-[(3-trans-carboxyoxirane-2-carbonyl)-L-leucyl]amino]-4-guanidinobutane]
IdeS [1]
  inhibition of IdeS by known inhibitors: not inhibited

## CC(C)C[C@H](N)C(=O)NCC(=O)N1CCC[C@H](N2CCC[C@H]2C(N)=O)C1 [(S)-LGpipP]
[2]
  inhibitory effect on SpeB activity (Figure 5A): inhibited SpeB activity
